In ChEMBL document CHEMBL1125644, “A new class of calcium antagonists. 2. Synthesis and biological activity of 11-[[4-[4-(4-fluorophenyl)-1-piperazinyl]butyryl]amino]-6,11- dihydrodibenzo[b,e]-thiepin maleate and related compounds” (J Med Chem, 1991):
Active and inactive are the calls of the source. The rule behind the calls is not given here.

Legend:
Rattus norvegicus [1] = assay: Preventive effect of compound was measured on vasopressin-induced ST depression rats at 30 mg/kg po dose after 7 hr of administration; +=Differ from control value; type: functional, organism-based; design: dose 30 mg/kg
Summary of the method: (§1)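 Male Donryu rats (150-220 g), pentobarbital 60 mg/kg ip. Compound in 0.5% tragacanth given orally; vasopressin 0.2 IU/kg iv via femoral vein cannula. Lead II ECG ST depression measured every 30 s for 5 min after vasopressin. 10-20 experiments; + means p < 0.05 vs control, - not significant.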

Rattus norvegicus [2] = assay: Preventive effect of compound was measured on vasopressin-induced ST depression rats at 10 mg/kg po dose after 2 hr of administration; +=Differ from control value; type: functional, organism-based; design: dose 10 mg/kg; summary of the method: as §1
Rattus norvegicus [3] = assay: Preventive effect of compound was measured on vasopressin-induced ST depression rats at 30 mg/kg po dose after 1 hr of administration; +=Differ from control value; type: functional, organism-based; design: dose 30 mg/kg; summary of the method: as §1
Rattus norvegicus [4] = organism: Rattus norvegicus; assay: Inhibition of calcium activation was assessed against calcium-induced constriction of potassium-depolarized rat aorta (Negative logarithm of the molar concentration); type: functional, organism-based; conditions: read-out: pA2 (converted)
Rattus norvegicus [5] = assay: Preventive effect of compound was measured on methacholine-induced ST elevation in anesthetized rats at 0.1 mg/kg iv dose without test compound; type: functional
Summary of the method: (§2)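 Male Sprague-Dawley rats (~500 g), pentobarbital 60 mg/kg ip. Methacholine 8 μg/kg bolus via carotid cannula near aortic valve into coronary ostia, before, at 0.5 min and every 5 min after iv compound (femoral vein; vehicle 5% ethanol in saline). Lead II ECG ST amplitude; mean ± SE, n=5; paired Student's t-test.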

Rattus norvegicus [6] = assay: Preventive effect of compound was measured on methacholine-induced ST elevation in anesthetized rats at 1 mg/kg iv dose without test compound; type: functional; summary of the method: as §2
Rattus norvegicus [7] = assay: Preventive effect of compound was measured on vasopressin-induced ST depression rats at 10 mg/kg po dose after 1 hr of administration; +=Differ from control value; type: functional, organism-based; design: dose 10 mg/kg; summary of the method: as §1
Rattus norvegicus [8] = assay: Preventive effect of compound was measured on methacholine-induced ST elevation in anesthetized rats at 1 mg/kg iv dose with test compound (0-90 min); type: functional; summary of the method: as §2
Rattus norvegicus [9] = organism: Rattus norvegicus; assay: Inhibitory effect of compound on calcium influx by high potassium in isolated rat aorta; type: functional
Summary of the method: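 Rat aortic strips; compound present 30 min before and during 45Ca incubation under high potassium. Strips then washed 60 min at 4 °C in La-substituted solution (73.8 mM LaCl3, 5.5 mM glucose, 24 mM Tris), dissolved in toluene at 40 °C, counted by liquid scintillation; expressed as apparent tissue 45Ca content (mmol/kg wet wt).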

Rattus norvegicus [10] = assay: Preventive effect of compound was measured on vasopressin-induced ST depression rats at 10 mg/kg po dose after 3h of administration; +=Differ from control value; type: functional, organism-based; design: dose 10 mg/kg; summary of the method: as §1
Rattus norvegicus [11] = assay: Preventive effect of compound was measured on methacholine-induced ST elevation in anesthetized rats at 0.3 mg/kg iv dose without test compound; type: functional; summary of the method: as §2
Rattus norvegicus [12] = assay: Preventive effect of compound was measured on methacholine-induced ST elevation in anesthetized rats at 0.3 mg/kg iv dose with test compound (0-90 min); type: functional; summary of the method: as §2
Rattus norvegicus [13] = assay: Preventive effect of compound was measured on vasopressin-induced ST depression rats at 3 mg/kg po dose after 1 hr of administration; +=Differ from control value; type: functional, organism-based; design: dose 3 mg/kg; summary of the method: as §1
Rattus norvegicus [14] = organism: Rattus norvegicus; assay: inhibitory effect of compound on contraction induced by high potassium in isolated rat aorta; type: functional
Summary of the method: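 Isolated rat aortic strips contracted with high potassium; compound added 30 min before measurement.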

Rattus norvegicus [15] = organism: Rattus norvegicus; assay: Inhibitory effect of compound on contraction induced by high potassium in isolated rat aorta; type: functional
Summary of the method: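 Std-Wistar rat thoracic aorta spiral strips (3–4 mm × ~30 mm) under 1.0 g tension in Krebs-bicarbonate, 95% O2/5% CO2, 37 °C, depolarized; isometric contraction to Ca2+ recorded.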

Rattus norvegicus [16] = assay: Preventive effect of compound was measured on vasopressin-induced ST depression rats at 3 mg/kg po dose after 1 hr of administration; -=No significance; type: functional, organism-based; design: dose 3 mg/kg; summary of the method: as §1
Rattus norvegicus [17] = assay: Preventive effect of compound was measured on methacholine-induced ST elevation in anesthetized rats at 0.1 mg/kg iv dose with test compound (0-90 min); type: functional; summary of the method: as §2
Rattus norvegicus [18] = assay: Preventive effect of compound was measured on vasopressin-induced ST depression rats at 30 mg/kg po dose after 7 hr of administration; -=No significance; type: functional, organism-based; design: dose 30 mg/kg; summary of the method: as §1
Rattus norvegicus [19] = assay: Preventive effect of compound was measured on vasopressin-induced ST depression rats at 30 mg/kg po dose after 3h of administration; +=Differ from control value; type: functional, organism-based; design: dose 30 mg/kg; summary of the method: as §1
Rattus norvegicus [20] = assay: Preventive effect of compound was measured on vasopressin-induced ST depression rats at 10 mg/kg po dose after 3h of administration; -=No significance; type: functional, organism-based; design: dose 10 mg/kg; summary of the method: as §1

`O=C(CCCN1CCN(c2ccc(F)cc2)CC1)NC1c2ccccc2CSc2ccccc21.O=C(O)/C=C\C(=O)O` (stereo not drawn) [MONATEPIL MALEATE] was tested, and the Activity (Rattus norvegicus [1]) was “Differ from control value”, the Activity (Rattus norvegicus [2]) was “Differ from control value” and the Activity (Rattus norvegicus [3]) was “Differ from control value”. The Kb (Rattus norvegicus [4]) was 1.95 nM, the Activity (Rattus norvegicus [5]) was 0.198 delta mV and the Activity (Rattus norvegicus [6]) was 0.241 delta mV. For the same compound, the Activity (Rattus norvegicus [7]) was “Differ from control value”, the Activity (Rattus norvegicus [8]) was 0.088 delta mV and the IC50 (Rattus norvegicus [9]) was 16 nM. The Activity (Rattus norvegicus [10]) was “Differ from control value”, the Activity (Rattus norvegicus [11]) was 0.203 delta mV and the Activity (Rattus norvegicus [12]) was 0.093 delta mV. The Activity (Rattus norvegicus [13]) was “Differ from control value” and the IC50 (Rattus norvegicus [14]) was 21 nM.

`O=C(CCCN1CCN(S(=O)(=O)Oc2ccccc2)CC1)NC1c2ccccc2CSc2ccccc21` (stereo not drawn) was tested, and the Kb (Rattus norvegicus [4]) was 10.5 nM.

For `O=C(CCCN1CCN(C/C=C/c2ccccc2)CC1)NC1c2ccccc2C=Cc2ccccc21`, the Kb (Rattus norvegicus [4]) was 30.9 nM.

`O=C(CCCN1CCN(c2ccc(F)cc2)CC1)NC1c2ccccc2-c2ccccc21` was tested, and the Kb (Rattus norvegicus [4]) was 69.2 nM.

`COc1ccc(N2CCN(CCCC(=O)NC3c4ccccc4CSc4ccccc43)CC2)cc1` (stereo not drawn) showed a Kb (Rattus norvegicus [4]) of 3.39 nM.

`COc1ccc(CCN(C)CCCC(C#N)(c2ccc(OC)c(OC)c2)C(C)C)cc1OC` (stereo not drawn) showed a Kb (Rattus norvegicus [4]) of 6.92 nM.

With `COc1ccc(N2CCN(CCCC(=O)NC3c4ccccc4C=Cc4ccccc43)CC2)cc1OC` the Kb (Rattus norvegicus [4]) was 5.01 nM.

Work on `O=C(CCCN1CCN(C/C=C/c2ccccc2)CC1)NC1c2ccccc2CSc2ccccc21` (stereo not drawn) yielded a Kb (Rattus norvegicus [4]) of 7.59 nM.

`O=C(CCCN1CCN(CCc2ccccc2)CC1)NC1c2ccccc2C=Cc2ccccc21` showed a Kb (Rattus norvegicus [4]) of 8.91 nM.

`O=C(CCCN1CCN(CCCc2ccccc2)CC1)NC1c2ccccc2CSc2ccccc21` (stereo not drawn) gave a Kb (Rattus norvegicus [4]) of 12.3 nM.

Compound `O=C(CCCN1CCN(C(=O)c2ccccc2)CC1)NC1c2ccccc2CSc2ccccc21` (stereo not drawn) has a Kb (Rattus norvegicus [4]) of 36.3 nM.

`O=C(CCCN1CCN(c2ccc(F)cc2)CC1)NC1c2ccccc2Sc2ccccc21` was tested, and the Kb (Rattus norvegicus [4]) was 10.5 nM.

Compound `O=C(CCCN1CCN(C(=O)c2ccccc2)CC1)NC1c2ccccc2C=Cc2ccccc21` has a Kb (Rattus norvegicus [4]) of 20.9 nM.

`O=C(CCCN1CCN(c2ccccc2F)CC1)NC1c2ccccc2CSc2ccccc21` (stereo not drawn) gave a Kb (Rattus norvegicus [4]) of 3.24 nM.

`O=C(CCCCN1CCN(c2ccc(F)cc2)CC1)NC1c2ccccc2C=Cc2ccccc21` showed a Kb (Rattus norvegicus [4]) of 4.47 nM.

`O=C(CCN1CCN(c2ccc(F)cc2)CC1)NC1c2ccccc2C=Cc2ccccc21` gave a Kb (Rattus norvegicus [4]) of 2.75 nM.

With `O=C(CCCN1CCN(c2ccccc2)CC1)NC1c2ccccc2C=Cc2ccccc21` the Kb (Rattus norvegicus [4]) was 3.72 nM.

`O=C(CCCN1CCN(c2ccccc2)CC1)NC1c2ccccc2CSc2ccccc21` (stereo not drawn) was tested, and the Kb (Rattus norvegicus [4]) was 1.74 nM.

`O=C(CCCN1CCN(c2ccccc2F)CC1)NC1c2ccccc2C=Cc2ccccc21` gave a Kb (Rattus norvegicus [4]) of 3.47 nM.

With `COC(=O)C1=C(C)NC(C)=C(C(=O)OC)C1c1ccccc1[N+](=O)[O-]` [NIFEDIPINE] the IC50 (Rattus norvegicus [15]) was 2 nM and the IC50 (Rattus norvegicus [9]) was 4 nM.

For `O=C(CCN1CCN(c2ccc(F)cc2)CC1)NC1c2ccccc2CSc2ccccc21` (stereo not drawn), the Kb (Rattus norvegicus [4]) was 2.82 nM.

`Cc1ccc(N2CCN(CCCC(=O)NC3c4ccccc4CSc4ccccc43)CC2)cc1` (stereo not drawn) showed a Kb (Rattus norvegicus [4]) of 3.31 nM.

Work on `O=C(CCCN1CCN(C(=O)Oc2ccccc2)CC1)NC1c2ccccc2CSc2ccccc21` (stereo not drawn) yielded a Kb (Rattus norvegicus [4]) of 13.2 nM.

With `O=C(CCCN1CCN(c2ccc(F)cc2)CC1)NC1c2ccccc2C=Cc2ccccc21.O=C(O)/C=C\C(=O)O` the Kb (Rattus norvegicus [4]) was 1.05 nM, the Activity (Rattus norvegicus [5]) was 0.165 delta mV and the Activity (Rattus norvegicus [6]) was 0.224 delta mV. For the same compound, the Activity (Rattus norvegicus [8]) was 0.083 delta mV, the Activity (Rattus norvegicus [11]) was 0.188 delta mV and the Activity (Rattus norvegicus [12]) was 0.042 delta mV.

For `O=C(CCCN1CCN(c2ccc(Cl)cc2)CC1)NC1c2ccccc2CSc2ccccc21` (stereo not drawn), the Kb (Rattus norvegicus [4]) was 2.82 nM.

For `O=C(CCCN1CCN(c2ccc(C(F)(F)F)cc2)CC1)NC1c2ccccc2C=Cc2ccccc21`, the Kb (Rattus norvegicus [4]) was 2.09 nM.

In the case of `O=C(CCCN1CCN(Cc2ccccc2)CC1)NC1c2ccccc2C=Cc2ccccc21`, the Kb (Rattus norvegicus [4]) is reported as 6.03 nM.

For `COc1cccc(N2CCN(CCCC(=O)NC3c4ccccc4C=Cc4ccccc43)CC2)c1`, the Kb (Rattus norvegicus [4]) was 5.37 nM.

With `COc1ccc([C@@H]2Sc3ccccc3N(CCN(C)C)C(=O)[C@@H]2OC(C)=O)cc1` [DILTIAZEM] the Activity (Rattus norvegicus [2]) was “Active”, the Activity (Rattus norvegicus [16]) was “inactive” and the Activity (Rattus norvegicus [3]) was “Active”. For the same compound, the Activity (Rattus norvegicus [17]) was 0.148 delta mV, the Activity (Rattus norvegicus [5]) was 0.227 delta mV and the Activity (Rattus norvegicus [18]) was “inactive”. For the same compound, the Activity (Rattus norvegicus [6]) was 0.223 delta mV, the Activity (Rattus norvegicus [7]) was “Active” and the Activity (Rattus norvegicus [19]) was “Active”. For the same compound, the Activity (Rattus norvegicus [8]) was 0.091 delta mV, the IC50 (Rattus norvegicus [9]) was 352 nM and the Activity (Rattus norvegicus [20]) was “inactive”. The Activity (Rattus norvegicus [12]) was 0.059 delta mV and the IC50 (Rattus norvegicus [14]) was 203 nM.

Work on `O=C(CCCN1CCN(c2ccc(F)cc2)CC1)NC1c2ccccc2Oc2ccccc21` yielded a Kb (Rattus norvegicus [4]) of 69.2 nM.

For `O=C(CCCCN1CCN(c2ccc(F)cc2)CC1)NC1c2ccccc2CSc2ccccc21` (stereo not drawn), the Kb (Rattus norvegicus [4]) was 3.47 nM.

For `O=C(CCCN1CCN(c2ccc(F)cc2)CC1)NC1c2ccccc2CCc2ccccc21`, the Kb (Rattus norvegicus [4]) was 9.33 nM.

Compound `O=C(CCCN1CCN(c2ccc([N+](=O)[O-])cc2)CC1)NC1c2ccccc2CSc2ccccc21` (stereo not drawn) has a Kb (Rattus norvegicus [4]) of 7.94 nM.

`O=C(CCCN1CCN(CC(=O)c2ccccc2)CC1)NC1c2ccccc2CSc2ccccc21` (stereo not drawn) was tested, and the Kb (Rattus norvegicus [4]) was 15.5 nM.

For `O=C(CCCN1CCN(c2ccc(F)cc2)CC1)NC1c2ccccc2COc2ccccc21` (stereo not drawn), the Kb (Rattus norvegicus [4]) was 33.1 nM.

`O=C(CCCN1CCN(Cc2ccccc2)CC1)NC1c2ccccc2CSc2ccccc21` (stereo not drawn) gave a Kb (Rattus norvegicus [4]) of 2.88 nM.
